Seven compounds from ChEMBL document CHEMBL1124568, “2,4-Diamino-5-benzylpyrimidines as antibacterial agents. 13. Some alkenyl derivatives with high in vitro activity against anaerobic organisms” (J Med Chem, 1989) can be followed below.

Converted amounts (≈) assume the structure as drawn.

Data set [1] concerns the target T1, Dihydrofolate reductase (Rattus norvegicus, UniProt Q920D2).
T1 sequence (Q920D2 whole entry): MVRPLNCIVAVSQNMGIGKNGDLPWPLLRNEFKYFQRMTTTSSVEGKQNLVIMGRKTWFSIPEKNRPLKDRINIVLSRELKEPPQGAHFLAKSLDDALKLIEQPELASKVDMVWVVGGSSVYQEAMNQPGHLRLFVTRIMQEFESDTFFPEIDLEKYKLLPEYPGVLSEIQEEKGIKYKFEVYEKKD
In words: In vitro inhibition of rat liver dihydrofolate reductase. Particulars: read-out: I50.

Data set [2] has as its target Bifunctional dihydrofolate reductase-thymidylate synthase (Plasmodium berghei str. ANKA, UniProt Q27713). Nature of the data set: In vitro inhibition of dihydrofolate reductase of Plasmodium berghei. The following applies: read-out: I50.
The test system of data set [3] is Klebsiella aerogenes. Nature of the data set: Ratio of antibacterial (Enterobacter aerogenes, 2201/86) activities of compound and trimethoprim. It counts as functional. An outline of the steps: (§1)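 Each MIC is divided by the MIC of trimethoprim run alongside. Serial dilutions were normally 0.1, 0.3, 1, 3, 10, etc., and occasionally 1, 5 and 10. For E. coli the value is the average over six strains.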

For data set [4], the system named is Klebsiella pneumoniae. In words: Ratio of antibacterial (Klebsiella pneumoniae CN3632) activities of compound and trimethoprim. It is filed as functional. An outline of the steps:
as §1

For data set [5], the system named is Proteus vulgaris. Nature of the data set: Ratio of antibacterial (Proteus vulgaris CN329) activities of compound and trimethoprim. It is filed as functional. An outline of the steps: as §1
Data set [6] has as its system Shigella dysenteriae. Nature of the data set: Ratio of antibacterial (Shigella dysentariae CN513) activities of compound and trimethoprim. It is filed as functional.
Data set [7] has as its system Staphylococcus aureus. Nature of the data set: Ratio of antibacterial (Staphylococcus aureus CN491) activities of compound and trimethoprim. It is filed as functional. An outline of the steps: as §1
Data set [8] deals with Salmonella. In words: Ratio of antibacterial (Salmonella typhi CN512) activities of compound and trimethoprim. It counts as functional, salmonella typhosa.
The test system of data set [9] is Escherichia coli. In words: Ratio of antibacterial (Escherichia coli CN314) activities of compound and trimethoprim. It is filed as functional.
Data set [10] has as its target T2, Dihydrofolate reductase (Escherichia coli, UniProt P0ABQ4).
T2 sequence (P0ABQ4 whole entry): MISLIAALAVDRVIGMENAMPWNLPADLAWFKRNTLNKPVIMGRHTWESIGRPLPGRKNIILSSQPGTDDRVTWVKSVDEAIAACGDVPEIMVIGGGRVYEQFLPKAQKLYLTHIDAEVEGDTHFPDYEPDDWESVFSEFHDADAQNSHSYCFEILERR
In words: In vitro inhibition of dihydrofolate reductase of Escherichia coli. Particulars: read-out: I50. An outline of the steps: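 The E. coli DHFR assay contained 1 nM enzyme, with the lower limit for I50 arbitrarily set at 2 nM. I50 was estimated from plots of % inhibition of steady-state velocity vs log inhibitor concentration.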

Data set [11] deals with Streptococcus pyogenes. In words: Ratio of antibacterial (Streptococcus pyogenes CN10) activities of compound and trimethoprim.
Data set [12] is described as follows: Half-life in dogs Plasma. It counts as ADME, organism-based, Canis lupus familiaris. Particulars: dog. An outline of the steps:
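Two fasted (18 h) male beagles received 5 mg/kg […] (free base), co-dosed with 5 mg/kg trimethoprim in propylene glycol. Jugular plasma was sampled from 0.17 to 24 h. Drug was extracted, separated by TLC and read by fluorescence densitometry. t1/2 came from least-squares linear regression of the postabsorption segment of the plasma curve.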

In data set [13] the test system is Phocaeicola vulgatus. Nature of the data set: Ratio of antibacterial (Bacteroides vulgatus) activities compared to that of trimethoprim and metronidazole. It is filed as functional.
Data set [14] relates to Bacteroides thetaiotaomicron. In words: Ratio of antibacterial (Bacteroides thetaiotaomicron) activities compared to that of trimethoprim and metronidazole. It counts as functional.
For data set [15], the system named is Clostridioides difficile. In words: Ratio of antibacterial (Clostridium difficile) activities compared to that of trimethoprim and metronidazole. It is filed as functional.
Data set [16] concerns Clostridium perfringens. In words: Ratio of antibacterial (Clostridium perfringens) activities compared to that of trimethoprim and metronidazole. It counts as functional.
The test system of data set [17] is Escherichia coli. Nature of the data set: Antibacterial (Escherichia coli) activity compared to trimethoprim. It counts as functional. An outline of the steps: as §1
In data set [18] the test system is Fusobacterium nucleatum. Nature of the data set: Ratio of antibacterial (Fusobacterium nucleatum) activities compared to that of trimethoprim and metronidazole. It counts as functional.
The test system of data set [19] is Klebsiella pneumoniae. In words: Antibacterial (Klebsiella pneumoniae CN3632) activity compared to trimethoprim. It is filed as functional. An outline of the steps:
as §1

Data set [20] concerns Mycolicibacterium smegmatis. In words: Antibacterial (Mycobacterium smegmatis S3254) activity compared to trimethoprim. It is filed as functional. An outline of the steps:
as §1

Data set [21] relates to Pasteurella multocida. In words: Antibacterial (Pasteurella multocides ATCC 6587) activity compared to trimethoprim. It is filed as functional. An outline of the steps: as §1
For data set [22], the system named is Proteus vulgaris. Nature of the data set: Antibacterial (Proteus vulgaris CN329) activity compared to trimethoprim. It is filed as functional. An outline of the steps: as §1
Data set [23] is described as follows: Antibacterial (Salmonella typhi CN512) activity compared to trimethoprim. It is filed as functional, salmonella typhosa.
For data set [24], the system named is Shigella flexneri. In words: Antibacterial (Shigella flexneri CN6007) activity compared to trimethoprim. It is filed as functional. An outline of the steps: as §1
Data set [25] relates to Serratia marcescens. Nature of the data set: Antibacterial (Serratia marcescens CN2398) activity compared to trimethoprim. It counts as functional. An outline of the steps: as §1
Data set [26] relates to Streptococcus pyogenes. Nature of the data set: Antibacterial ([…] CN10) activity compared to trimethoprim. It is filed as functional. An outline of the steps:
as §1

Data set [27] deals with Staphylococcus aureus. Nature of the data set: Antibacterial (Staphylococcus aureus CN491) activity compared to trimethoprim. It counts as functional. An outline of the steps: as §1
In data set [28] the test system is Klebsiella aerogenes. Nature of the data set: Antibacterial (Enterobacter aerogenes 2201/86) activity compared to trimethoprim. It counts as functional. An outline of the steps: as §1

Chain of Bifunctional dihydrofolate reductase-thymidylate synthase (Q27713 whole entry): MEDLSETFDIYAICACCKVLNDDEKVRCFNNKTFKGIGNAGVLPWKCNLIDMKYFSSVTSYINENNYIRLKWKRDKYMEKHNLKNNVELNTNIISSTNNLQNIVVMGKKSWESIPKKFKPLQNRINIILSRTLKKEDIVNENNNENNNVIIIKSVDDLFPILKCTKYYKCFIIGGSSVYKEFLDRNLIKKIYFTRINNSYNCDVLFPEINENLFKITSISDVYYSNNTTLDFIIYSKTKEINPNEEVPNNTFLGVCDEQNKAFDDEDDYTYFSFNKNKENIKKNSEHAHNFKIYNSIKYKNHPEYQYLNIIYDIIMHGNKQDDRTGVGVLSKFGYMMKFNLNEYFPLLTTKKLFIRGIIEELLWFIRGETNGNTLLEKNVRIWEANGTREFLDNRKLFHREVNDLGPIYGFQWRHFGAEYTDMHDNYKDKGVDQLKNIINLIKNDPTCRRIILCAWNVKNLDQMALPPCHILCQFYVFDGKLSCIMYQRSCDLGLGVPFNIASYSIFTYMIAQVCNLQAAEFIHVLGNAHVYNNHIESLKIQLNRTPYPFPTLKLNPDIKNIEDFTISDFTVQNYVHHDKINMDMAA

For orientation: MIC means the smallest concentration in the dilution series that meets the test's criterion for growth inhibition. For the compound `CCCc1cc(Cc2cnc(N)nc2N)cc2c1OC(C)(C)C2`, the IC50 in [1] was found to be 9.9 µM; in data set [2] it was 0.24 µM; in data set [10], 0.28 µM. Moreover, the MIC in [3] amounted to 100 µg/mL; in data set [4] it was 100 µg/mL; in [5] it was 100 µg/mL; in data set [6] it was 300 µg/mL; in [7] it was 3 µg/mL; in data set [8] it was 300 µg/mL. The values for the minimal inhibitory concentration (MIC) in data set [9] and in data set [11] were 100 µg/mL and 3 µg/mL, respectively.

By half-life is commonly meant the time in which the quantity being followed falls by half. Low readings indicate rapid decline, high ones slow decline. For the compound `C=CCc1cc(Cc2cnc(N)nc2N)cc(OC)c1OC`, the half-life in data set [12] is 0.84 h. Moreover, the MIC is 1.6 µg/mL in data set [13]; 1.6 µg/mL in data set [14]; over 25 µg/mL in data set [15]; over 25 µg/mL in data set [16]; 6 µg/mL (≈ 20 µM) in data set [17]; 0.4 µg/mL in data set [18]. Besides, the MIC in [19] was found to be 10 µg/mL (≈ 33.3 µM); in data set [20], 3 µg/mL (≈ 9.99 µM); in data set [21] it was 10 µg/mL (≈ 33.3 µM); in data set [22] it was 10 µg/mL (≈ 33.3 µM); in data set [23], 3 µg/mL (≈ 9.99 µM); in [24] it was 10 µg/mL (≈ 33.3 µM). Also, the MIC was found to be 3 µg/mL (≈ 9.99 µM) in [25], 0.3 µg/mL (≈ 0.999 µM) in data set [26], 0.1 µg/mL (≈ 0.333 µM) in data set [27] and 10 µg/mL (≈ 33.3 µM) in [28]. For the same compound, in data set [1], the IC50 was found to be 50 µM.

With `CCCc1cc(Cc2cnc(N)nc2N)cc2c1OC(C)C2` (centres undefined), the values for the IC50 in data set [1], in data set [2] and in data set [10] were 6.25 µM, 0.093 µM and 0.021 µM, respectively. For the same compound, the MIC in [3] was determined as 100 µg/mL; in data set [4], 100 µg/mL; in data set [5] it was 30 µg/mL; in data set [6], 30 µg/mL; in data set [7], 1 µg/mL; in data set [8], 100 µg/mL. Moreover, the values for the MIC in [9] and in data set [11] were 30 µg/mL and 1 µg/mL, respectively.

Regarding `C=CCc1cc(Cc2cnc(N)nc2N)cc(OC)c1O`, in data set [12], the half-life was 0.7 h. For the same compound, the MIC was 1.6 µg/mL in [13]; 1.6 µg/mL in data set [14]; over 25 µg/mL in [15]; over 25 µg/mL in data set [16]; 1 µg/mL (≈ 3.49 µM) in data set [17]; 0.2 µg/mL in data set [18]. The MIC in [19] came to 0.3 µg/mL (≈ 1.05 µM); in data set [20], 3 µg/mL (≈ 10.5 µM); in data set [21], 1 µg/mL (≈ 3.49 µM); in data set [22], 3 µg/mL (≈ 10.5 µM); in [23], 3 µg/mL (≈ 10.5 µM); in [24], 1 µg/mL (≈ 3.49 µM). The MIC in data set [25] is 3 µg/mL (≈ 10.5 µM); in data set [26] it was 1 µg/mL (≈ 3.49 µM); in [27] it was 0.3 µg/mL (≈ 1.05 µM); in data set [28], 1 µg/mL (≈ 3.49 µM). Also, the IC50 in data set [1] was found to be 14.7 µM.

Regarding `C/C=C/c1cc(Cc2cnc(N)nc2N)cc(OC)c1OC`, the half-life in data set [12] is 2.25 h. The MIC in data set [13] is 0.8 µg/mL; in [14], 1.6 µg/mL; in data set [15] it was over 25 µg/mL; in [16], over 25 µg/mL; in data set [17], 6 µg/mL (≈ 20 µM); in data set [18], 0.8 µg/mL. Besides, the minimum inhibitory concentration (MIC) is 10 µg/mL (≈ 33.3 µM) in data set [19]; 3 µg/mL (≈ 9.99 µM) in [20]; 10 µg/mL (≈ 33.3 µM) in data set [21]; 3 µg/mL (≈ 9.99 µM) in [22]; 3 µg/mL (≈ 9.99 µM) in data set [23]; 10 µg/mL (≈ 33.3 µM) in [24]. Besides, the MIC in data set [25] came to 1 µg/mL (≈ 3.33 µM); in [26], 0.1 µg/mL (≈ 0.333 µM); in data set [27], 0.1 µg/mL (≈ 0.333 µM); in [28], 10 µg/mL (≈ 33.3 µM). Besides, the IC50 in data set [1] was 57 µM.

In data set [12], `CCOc1cc(Cc2cnc(N)nc2N)cc(OC)c1OC` gave a half-life of 3.13 h. Further, the IC50 in data set [1] worked out at 140 µM. The minimum inhibitory concentration (MIC) in data set [17] was determined as 2.6 µg/mL (≈ 8.54 µM); in data set [19], 1 µg/mL (≈ 3.29 µM); in data set [20] it was 1 µg/mL (≈ 3.29 µM); in data set [21], 1 µg/mL (≈ 3.29 µM); in data set [22] it was 1 µg/mL (≈ 3.29 µM); in data set [23], 1 µg/mL (≈ 3.29 µM). Further, the MIC amounted to 1 µg/mL (≈ 3.29 µM) in data set [24]; 3 µg/mL (≈ 9.86 µM) in data set [25]; 0.3 µg/mL (≈ 0.986 µM) in [26]; 0.3 µg/mL (≈ 0.986 µM) in data set [27]; 1 µg/mL (≈ 3.29 µM) in [28].

As to `Cc1cc(Cc2cnc(N)nc2N)cc2c1OC(C)(C)C2`, the figures for the IC50 in data set [1] and in data set [10] were 37 µM and 0.055 µM, respectively. For the same compound, the MIC in data set [3] came to 30 µg/mL; in data set [4], 10 µg/mL; in [5], 10 µg/mL; in data set [6], 10 µg/mL; in data set [7], 3 µg/mL; in [8], 10 µg/mL. In addition, the MIC in data set [9] came to 10 µg/mL; in data set [11], 3 µg/mL.
